Screens as filed in PubChem BioAssay.
A selection: hits, their analogues and other compounds. The true share with any hit is near 1.7%.
SUMO1-SIM PPI = modulators of SUMO1 protein-protein interactions, primary screen, biochemical, uHTS; SUMO1 binding to a labelled peptide, TR-FRET, 1 h; inhibition, % at 20 µM; 360,000 tested, 0.33% active; in the data active = inhibition above about 37%
Target sequence (P63165 whole entry, looked up): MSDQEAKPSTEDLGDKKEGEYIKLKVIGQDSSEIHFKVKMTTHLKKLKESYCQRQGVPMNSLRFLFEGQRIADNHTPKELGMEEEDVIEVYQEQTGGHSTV
Scp1 inh = Scp-1 phosphatase inhibitors, primary screen, biochemical, colorimetric, uHTS. Carboxy-terminal domain RNA polymerase II polypeptide A small phosphatase 1 (Homo …. AID 493091, 2011. inhibition, % at 20 µM. Recombinant Scp1, phosphopeptide, malachite green phosphate absorbance. 340,000 tested, 0.88% active;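 active = inhibition above about 50% at 20 µM, limit read from the data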;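 note: plate controls were DMSO wells with enzyme for no effect and wells lacking enzyme for full effect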
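Test system: SCP-1 phosphatase catalytic domain, residues 76-261; measured by: colorimetric phosphate reagent with accelerator and stabiliser, absorbance at 630 nm; timing: enzyme reaction 45 min at room temperature, colour 5 min, stabilisation 30 min; also added: Phosphorylated 17-residue peptide substrate; compound dosing: one concentration, 20 µM, with 1.0% DMSO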
Casp6 inh = human caspase-6 inhibitors, primary screen, biochemical, VEID-R110 fluorescence, single point, set 2 | P55212 | purified caspase-6, Z-VEID-R110 cleavage fluorescence | inhibition, % at 12.5 µM | 350,000 tested, 0.53% active;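 active = mean inhibition across replicates at least about 35%, with every replicate also reaching that limit, limit read from the data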;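 note: 0% = median of neutral control wells and 100% = no fluorescence left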
Target sequence (P55212 24-179 limits assumed): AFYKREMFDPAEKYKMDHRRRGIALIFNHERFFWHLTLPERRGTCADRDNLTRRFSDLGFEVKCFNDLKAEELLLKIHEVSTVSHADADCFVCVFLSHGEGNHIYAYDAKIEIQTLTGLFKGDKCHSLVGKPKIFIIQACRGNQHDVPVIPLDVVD
Target sequence (P55212 194-293 limits assumed): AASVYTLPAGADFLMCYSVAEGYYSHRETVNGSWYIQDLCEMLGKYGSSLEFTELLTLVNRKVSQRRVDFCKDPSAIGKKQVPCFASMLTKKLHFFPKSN
DNMT1 block = human DNMT1 methyltransferase inhibitors, primary screen, biochemical, molecular beacon, fluorescence, HinP1I cleavage, uHTS; DNA (cytosine-5)-methyltransferase 1 (Homo sapiens), P26358; inhibition (reported as % activation of signal), % at 10 µM; 360,000 tested, 0.83% active; AID 588458, 2011; in the data active = inhibition above about 50%
STEP inh = STEP phosphatase inhibitors, primary screen, biochemical, fluorescence intensity, uHTS; Tyrosine-protein phosphatase non-receptor type 5 (Homo sapiens), P54829; 360,000 tested, 0.25% active; recombinant STEP, OMFP fluorogenic substrate; inhibition, % at 20 µM;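 active = inhibition at 20 µM, scaled per plate between control wells, above about 37%, limit read from the data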;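 note: 0% = DMSO with enzyme and substrate and 100% = substrate only without enzyme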
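System: isolated STEP enzyme; schedule: 20 min enzyme reaction at room temperature, protected from light; medium: Bis-Tris buffer pH 6.0, 2.5 mM DTT, 0.005% Tween 20; signal: fluorescence, 480/540 nm; dosing: single compound dose of 20 µM, 1% DMSO final; also added: OMFP substrate, 25 µM final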
LMPTP block = LMPTP phosphatase inhibitors, primary screen, biochemical, fluorescence intensity, uHTS; AID 651560, 2012; 360,000 tested, 0.22% active; recombinant LMPTP-A, OMFP fluorogenic substrate; Low molecular weight phosphotyrosine protein phosphatase (Homo sapiens), P24666; inhibition, % at 20 µM;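 active = compounds that cut the enzyme signal by at least half of the control window in the single-dose screen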;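 note: plate controls were DMSO wells with enzyme plus substrate for no effect and substrate without enzyme for full effect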
Target sequence (P24666 whole entry, looked up): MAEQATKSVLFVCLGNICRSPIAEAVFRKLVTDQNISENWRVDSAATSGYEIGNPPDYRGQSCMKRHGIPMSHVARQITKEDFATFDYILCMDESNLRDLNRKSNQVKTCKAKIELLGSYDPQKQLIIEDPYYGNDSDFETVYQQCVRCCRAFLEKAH
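test system = LMPTP-A | amount = 0.625 nM LMPTP-A final | reagent = fluorogenic phosphatase substrate OMFP at 400 µM final | incubation = 50 min at room temperature | benchmarks = no-enzyme low control, uninhibited high control | medium = Bis-Tris pH 6.0, DTT, detergent | signal = fluorescence intensity of OMFP turnover product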
Beacon interf DR = spectral interference with molecular beacon fluorescence, dose response, artefact control for DNMT1 inhibitor project, biochemical, fluorescent molecular beacon; spectral interference counter-screen; shares compounds with DNMT1 block; IC50, µM; 200 tested, under 10 active; AID 602382, 2012; call rule not given here
DNMT1 inh conf = DNMT1 methyltransferase inhibitor retest, confirmation, biochemical, molecular beacon, fluorescence, single concentration | shares compounds with DNMT1 block | inhibition, % at 10 µM | 2,300 tested, 8% active | DNMT1 molecular beacon HinP1I cleavage;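 active = average inhibition of at least 30% in the single-concentration confirmation test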
Beacon interf = counter-screen for DNMT1 inhibitors: spectral interference; activation (fluorescence interference), % at 10 µM; AID 602387; 2,300 tested, 1% active; shares compounds with DNMT1 block; DNMT1 molecular beacon spectral interference counterscreen, fluorescence 485/520;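 active = activation of at least 30% at 10 µM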;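 note: DNMT1 catalytic domain with a HinP1I cleavage step and a FAM/dabcyl DNA beacon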
* marks the source's active call; other numbers are inactive results; · = not tested or not shown.

SMILES	SUMO1-SIM PPI	Scp1 inh	Casp6 inh	DNMT1 block	STEP inh	LMPTP block	DNMT1 inh conf	Beacon interf	others
NC(=O)c1cc(S(=O)(=O)NCc2ccc(F)cc2)cs1	2	-5	0	-1	-2	0	·	·
Cc1ccc(/C=C/C2=NN(C)C(=O)CC2)cc1	-12	9	1	-1	-4	0	·	·
CCc1ccccc1NC(=O)C1CCCN1S(=O)(=O)c1ccc2c(c1)n(C)c(=O)c(=O)n2C (stereo not given)	6	-7	0	1	-1	-2	·	·
COc1ccccc1NC(=O)Nc1ccccc1C#N	7	-8	1	0	1	-1	·	·
COc1ccc(C)cc1NC(=O)CN(Cc1nnc(-c2ccc(Cl)cc2)o1)C1CCCC1	0	-2	·	59*	7	9	0	-2
Cn1ncc(Br)c1C(=O)N/N=C/c1cccc(OC2CSC2)c1	-10	-2	-1	-3	-2	-1	·	·
CCOc1ccc(NC(=O)CCS(=O)(=O)c2ccc(Br)cc2)cc1	48*	46	66*	84*	9	1	9	6
CN(CCC#N)C(=O)COC(=O)c1c2c(nc3ccccc13)/C(=C/c1ccco1)CC2	15	78*	·	100*	3	59*	21	13
CCOC(=O)c1c(C)[nH]c(C(=O)OCC(=O)Nc2cc(C)ccc2OC)c1C	-3	-4	·	62*	3	-1	2	1
CN(C)C(=O)C[C@H]1CC[C@H](NC(=O)NC2CCCC2)[C@H](CO)O1	·	·	5	·	·	·	·	·
O=C1CC(c2ccc(O)cc2)Oc2cc(O)cc(O)c21 (stereo not given)	4	-11	1	2	-2	0	·	·
C[n+]1cccc2cccc([O-])c21	40*	-14	52*	78*	7	52*	2	-3
C=CCn1c(SCC(C)=O)nc2scc(-c3ccco3)c2c1=O	24	19	9	75*	9	25	7	5
COc1ccccc1N1CCN(/N=C/c2ccc(Cl)c([N+](=O)[O-])c2)CC1	-9	4	-2	99*	4	2	35*	6	Beacon interf DR=>99
Cc1nc2ccccc2c(=O)n1CCN1CCOCC1	2	-3	-1	2	0	0	·	·
CC(C)NC(=O)CSc1nnc2sc3ccccc3n12	2	7	0	7	0	0	·	·
O=c1cc(CN2CCN(c3ccc(F)cc3)CC2)c2cc3c(cc2o1)CCCC3	-1	2	·	63*	2	2	3	1
COc1cc2sc(-c3ccc(S(C)(=O)=O)cc3)c(C(=O)NCc3ccc(C)o3)c2cc1OC	-15	2	0	-8	0	0	·	·
O=[N+]([O-])c1ccc(-c2ccc(/C=N/Nc3nc(N4CCCC4)nc(N4CCCC4)n3)o2)cc1	-11	3	0	0	10	10	·	·
C#CCN(C[C@@H]1[C@@H](OC(=O)NC2CC2)[C@@H](OC(=O)NC2CC2)CN(C(=O)OC(C)C)N1C(=O)OC(C)C)S(=O)(=O)c1ccc(C)cc1	2	·	3	0	-2	-1	·	·
O=C(CCN1C(=O)/C(=C/c2ccccc2)SC1=S)Nc1cccnc1	-12	-2	11	-1	3	2	·	·
COc1ccc2cc(OCC(=O)NNC(=O)Nc3ccc(C(C)=O)cc3)ccc2c1	-18	0	7	72*	6	23	6	-3
COc1ccc(N(C(=O)Cn2nnc(-c3ccc(Cl)cc3)n2)C(C(=O)NCC2CCCO2)c2ccc(C)cc2)cc1 (stereo not given)	5	-9	·	55*	7	-1	2	-3
COc1cccc(C(=O)N2CCC2(C)C(=O)NC(C)C)c1 (stereo not given)	34	·	-3	2	0	1	·	·
Cc1ccc(CNC(=O)Cc2ccc(-n3cccc3)cc2)cc1	-3	-2	·	18	-1	0	·	·
SMILES	SUMO1-SIM PPI	Scp1 inh	Casp6 inh	DNMT1 block	STEP inh	LMPTP block	DNMT1 inh conf	Beacon interf	others
O=C(NCC1CCCO1)c1cc(-c2ccco2)nc2ccccc12 (stereo not given)	-1	44	13	84*	4	4	19	2
CCOC(=O)c1c(C)[nH]c(C(=O)OCC(=O)Nc2ccc(OCC)cc2)c1C	-4	21	·	69*	-3	0	-1	-2
Cc1ccc[n+](C2=C([O-])c3ccccc3C(=O)C2=O)c1	·	·	9	·	·	·	·	·
CCCc1nc2c3ccccc3ccn2c1Cc1ccccc1OC	·	·	1	·	·	·	·	·
Cc1nnc(-c2ccco2)c2cn(-c3cccc(Br)c3)nc12	6	5	4	91*	-4	14	3	-3
NC(=O)Cn1c(=O)n(Cc2ccco2)c(=O)c2c3c(sc21)CCCCC3	12	71*	·	83*	16	8	3	0
O=C(c1ccccc1)c1ccc(O)c(O)c1O	20	66*	73*	78*	32	51*	7	-3
CC(C)(C)NC(=O)C(c1cccnc1)N(C(=O)c1csnn1)c1ccccc1 (stereo not given)	6	2	0	1	2	-1	·	·
COc1cc(/C=C2\SC(=Nc3ccc(O)cc3)NC2=O)cc(OC)c1O	2	-3	-4	-3	0	-1	·	·
